Reference: ChEMBL document CHEMBL3792359, “Discovery of Orally Available Prodrugs of the Glutamate Carboxypeptidase II (GCPII) Inhibitor 2-Phosphonomethylpentanedioic Acid (2-PMPA)” (J Med Chem, 2016)

Assays:
[1] = Metabolic stability in human plasma assessed as compound remaining at 10 uM after 1 hr by LC/MS/MS analysis; assay type: ADME, cell-free; conditions: read-out: Stability
Outline: (§1)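 Prodrug at 10 µM spiked into mouse or human plasma or liver microsomes, incubated at 37 °C on an orbital shaker. Triplicate aliquots taken at 0, 30 and 60 min, quenched with 3 volumes of ice-cold acetonitrile containing losartan internal standard, vortexed, spun 12000 g for 10 min. Parent disappearance followed by LC/MS/MS and reported as % remaining at 1 h.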

[2] = Metabolic stability in mouse liver microsomes assessed as compound remaining at 10 uM after 1 hr by LC/MS/MS analysis; assay type: ADME; conditions: read-out: Stability; outline: as §1
[3] = system: Plasma; test: Prodrug activation in mouse plasma assessed as 2-phosphonomethylpentanedioic acid formation at 30 mg/kg administered via oral gavage after 30 mins by LC/MS/MS analysis; assay type: organism-based; conditions: in vivo, 0.5 h
Outline: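 Mice given prodrug orally at 30 mg/kg (equivalent of 1), 10 mL/kg volume; blood taken at 30 min, N=3. Plasma extracted with methanol containing 2-PMSA internal standard. Released 1 measured selectively after mild MTBSTFA derivatization (~60 °C, 40 min) by LC/MS/MS. Total prodrug plus metabolites measured separately after n-butanol/3N HCl derivatization (60°C, 30 min), which converts all species to butyl esters of 1.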

[4] = Metabolic stability in human liver microsomes assessed as compound remaining at 10 uM after 1 hr by LC/MS/MS analysis; assay type: ADME; conditions: read-out: Stability; outline: as §1
[5] = Metabolic stability in mouse plasma assessed as compound remaining at 10 uM after 1 hr by LC/MS/MS analysis; assay type: ADME, cell-free; conditions: read-out: Stability; outline: as §1
[6] = Chemical stability of compound; assay type: physicochemical
[7] = Cmax in mouse at 10 mg/kg administered via oral gavage measured after 15 mins to 4 hrs by LC/MS/MS analysis; assay type: ADME, organism-based; parameters: dose 10 mg/kg, route oral; conditions: in vivo
[8] = Cmax in mouse at 30 mg/kg administered via oral gavage measured after 15 mins to 4 hrs by LC/MS/MS analysis; assay type: ADME, organism-based; parameters: dose 30 mg/kg, route oral; conditions: in vivo
Outline: (§2)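 Mice were dosed by oral gavage at 30 mg/kg (parent-drug equivalent) in 10 mL/kg. Blood was taken by cardiac puncture at 0, 15 and 30 min and 1, 2 and 4 h, n=3 per time point. Plasma was stored at -80 °C and the released parent drug measured by LC/MS/MS. Cmax and Tmax are observed values; AUC is the log-linear trapezoidal AUClast.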

[9] = Tmax in mouse at 30 mg/kg administered via oral gavage measured after 15 mins to 4 hrs by LC/MS/MS analysis; assay type: ADME, organism-based; conditions: in vivo; outline: as §2
[10] = system: Plasma; test: Plasma concentration in rhesus monkey at 10 mg/kg, po measured at 0.25 to 2 hrs post dose; assay type: ADME, organism-based, Macaca mulatta; conditions: in vivo
[11] = AUC (0 to t hrs) in mouse at 10 mg/kg administered via oral gavage measured after 15 mins to 4 hrs by LC/MS/MS analysis; assay type: ADME, organism-based; parameters: dose 10 mg/kg, time 0.25-4 hr, route oral; conditions: in vivo
[12] = AUC (0 to t hrs) in mouse at 30 mg/kg administered via oral gavage measured after 15 mins to 4 hrs by LC/MS/MS analysis; assay type: ADME, organism-based; parameters: time lower 0.25 hr, dose 30 mg/kg, time upper 4 hr, route oral; conditions: in vivo; outline: as §2
[13] = system: Mus musculus; test: Cmax in mouse assessed as 2-phosphonomethylpentanedioic acid at 30 mg/kg administered via oral gavage measured after 15 mins to 4 hrs by LC/MS/MS analysis; assay type: ADME, organism-based; parameters: dose 30 mg/kg, route oral; conditions: in vivo
Outline: (§3)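 Mice dosed orally at 30 mg/kg (equivalent of 1), 10 mL/kg dosing volume. Cardiac-puncture blood at 0, 15, 30 min, 1, 2, 4 h, n=3 per time point; plasma stored at -80°C. Methanol precipitation with 2-PMSA internal standard, then mild MTBSTFA derivatization (~60 °C, 40 min) so only free 1 is measured by LC/MS/MS. Cmax/Tmax observed; AUC to last sample by log-linear trapezoidal rule.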

[14] = system: Mus musculus; test: Tmax in mouse assessed as 2-phosphonomethylpentanedioic acid at 30 mg/kg administered via oral gavage measured after 15 mins to 4 hrs by LC/MS/MS analysis; assay type: ADME, organism-based; conditions: in vivo; outline: as §3
[15] = system: Canis familiaris; test: Tmax in beagle dog assessed as 2-phosphonomethylpentanedioic acid at 10 mg/kg administered via oral gavage measured after 30 mins to 8 hrs by LC/MS/MS analysis; assay type: ADME, organism-based, Canis lupus familiaris; conditions: in vivo
Outline: (§4)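 Single beagle dog given oral dose of 10 mg/kg (expressed as equivalent of 1). Jugular venipuncture blood at 0, 30 min, 1, 2, 4, 6, 8 h into potassium oxalate/NaF tubes, kept on wet ice, spun 3000 x g, 4°C, 5 min; plasma frozen at -60 to -80°C. LC/MS/MS. Cmax and Tmax taken as observed values; AUC to last sample by log-linear trapezoidal rule.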

[16] = system: Canis familiaris; test: Cmax in beagle dog assessed as 2-phosphonomethylpentanedioic acid at 10 mg/kg administered via oral gavage measured after 30 mins to 8 hrs by LC/MS/MS analysis; assay type: ADME, organism-based, Canis lupus familiaris; parameters: dose 10 mg/kg, route oral; conditions: in vivo; outline: as §4
[17] = system: Canis familiaris; test: AUC (0 to t) in beagle dog assessed as 2-phosphonomethylpentanedioic acid at 10 mg/kg administered via oral gavage measured after 30 mins to 8 hrs by LC/MS/MS analysis; assay type: ADME, organism-based, Canis lupus familiaris; parameters: dose 10 mg/kg, time upper 8 hr, time lower 0.5 hr, route oral; conditions: in vivo; outline: as §4
[18] = system: Mus musculus; test: AUC (0 to t) in mouse assessed as 2-phosphonomethylpentanedioic acid at 30 mg/kg administered via oral gavage measured after 15 mins to 4 hrs by LC/MS/MS analysis; assay type: ADME, organism-based; parameters: time upper 4 hr, dose 30 mg/kg, time lower 0.25 hr, route oral; conditions: in vivo; outline: as §3

Structure (SMILES)	remaining at 1 h, 10 µM [1] [%]	remaining at 1 h, 10 µM [2] [%]	Drug metabolism [3] [µM]	remaining at 1 h, 10 µM [4] [%]	remaining at 1 h, 10 µM [5] [%]	other results
CCOC(=O)C(CCC(=O)O)CP(=O)(OCOC(=O)C(C)(C)C)OCOC(=O)C(C)(C)C (configuration not stated)	61	0	0.54	26	3	–
COC(=O)C(CCC(=O)O)CP(=O)(OCOC(=O)C(C)(C)C)OCOC(=O)C(C)(C)C (configuration not stated)	82	0	0.74	54	0	–
COC(=O)CCC(CP(=O)(O)O)C(=O)OC (configuration not stated)	96	101	–	103	86	–
CCOC(=O)C(CCC(=O)O)CP(=O)(OCOC(=O)OC(C)C)OCOC(=O)OC(C)C (configuration not stated)	80	0	0.49	32	0	–
COC(=O)CCC(CP(=O)(OCOC(=O)OC(C)C)OCOC(=O)OC(C)C)C(=O)OC (configuration not stated)	0	0.1	–	0	0.1	–
CC(C)OC(=O)OCOP(=O)(CC(CCC(=O)O)C(=O)O)OCOC(=O)OC(C)C (configuration not stated)	–	–	–	–	–	Stability [6]: Unstable
O=C(O)CCC(CP(=O)(O)O)C(=O)O (configuration not stated)	83	100	–	91	85	Cmax [7]: 280 nM; Cmax [8]: 860 nM; Tmax [9]: 1 h; concentration [10]: 180 nM; AUC(0-t) [11]: 0.6 µM·h; AUC(0-t) [12]: 1.94 µM·h
CC(C)OC(=O)OCOC(=O)C(CCC(=O)O)CP(=O)(OCOC(=O)OC(C)C)OCOC(=O)OC(C)C (configuration not stated)	48	0	15.66	0	0	Cmax [13]: 15100 nM; Tmax [14]: 0.5 h; Tmax [15]: 1 h; Cmax [16]: 51100 nM; AUCt [17]: 126 µM·h; AUCt [18]: 35.9 µM·h
COC(=O)CCC(CP(=O)(OCOC(=O)C(C)(C)C)OCOC(=O)C(C)(C)C)C(=O)OC (configuration not stated)	29	0	–	0	0	–
CC(C)(C)C(=O)OCOC(=O)C(CCC(=O)O)CP(=O)(OCOC(=O)C(C)(C)C)OCOC(=O)C(C)(C)C (configuration not stated)	79	0	15.8	0	0	–
CCOC(=O)CCC(CP(=O)(OCOC(=O)C(C)(C)C)OCOC(=O)C(C)(C)C)C(=O)OCC (configuration not stated)	18	0	–	0	0	–
CCOC(=O)CCC(CP(=O)(O)O)C(=O)OCC (configuration not stated)	73	83	–	88	59	–
